Compound activity as filed in PubChem BioAssay.
F508del corr: correctors of CFTR F508del function in bronchial epithelial cells. CFBE cells, YFP halide quenching; stimulated with forskolin plus potentiator P3; % fluorescence drop versus neutral controls. activity (quench increase), % at 7.58 µM. 0.36% of 350,000 active. AID 720511;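 active means mean added fluorescence quench of at least 8% versus neutral control, with both replicates also reaching 8%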;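 further: cells transiently co-express mutant CFTR-F508del with the halide-sensitive YFP; corrector assay measuring rescue of mutant channel to the surface after 24 h compound exposure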
HIV Env fusion: inhibitors of HIV Env-mediated cell fusion; HeLa-JRFL Env/CEM21 cell fusion, luciferase; inhibition, % at 12.3 µM; 1.1% of 360,000 active; AID 651610;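 active means mean replicate inhibition score of at least 50 and every replicate individually at or above 50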;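 further: 0% = plate neutral controls and 100% = maraviroc near 300 nM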
E-selectin induc: induces E-selectin expression in human endothelial cells; HUVEC E-selectin immunofluorescence imaging; normalized: neutral wells 0, TNF-alpha wells 100; AID 686992; activation, % at 7.58 µM; P16581; 0.37% of 260,000 active;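 active means mean E-selectin-positive cell signal at least 10% of the positive control, reached in at least 60% of replicates, without over 20% cell loss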
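Test system: HUVEC | Signal: Immunofluorescence imaging | Read-out: Percent E-selectin-positive cells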
S100A4 MyoIIA: S100A4-myosin IIA interaction inhibition | P26447 | S100A4/TAMRA-MyoIIA peptide fluorescence polarization | inhibition, % at 10.7 µM | 0.14% of 360,000 active;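 active means mean inhibition of at least 70% across replicates, with every replicate also reaching that level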
Target sequence (P26447 whole entry, looked up): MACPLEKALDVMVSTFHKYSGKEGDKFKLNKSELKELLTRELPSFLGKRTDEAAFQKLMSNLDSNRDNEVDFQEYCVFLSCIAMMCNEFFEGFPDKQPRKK
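Material: S100A4 monomer protein | Medium: HEPES pH 7.2 with CaCl2, KCl, NaCl, DTT, Triton | Reagent: Labelled myosin peptide probe, 5 nM | Doses: One dose per compound | Times: 5 min incubation before reading | Benchmarks: Neutral control DMSO, positive control TFP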
FGF22 binding: FGF22 (human) thermal shift binding; Q9HCT0; recombinant FGF22 thermal shift, SYPRO orange fluorescence; percent of sucrose octasulfate shift, DMSO zero; activity (Tm shift, normalised), % at 9.99 µM; 1.5% of 340,000 active; AID 651658;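 active means mean Tm shift, scaled 0 neutral to 100 positive control, at about 1.3% or above, every replicate too, limit read from the data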
Target sequence (Q9HCT0 whole entry, looked up): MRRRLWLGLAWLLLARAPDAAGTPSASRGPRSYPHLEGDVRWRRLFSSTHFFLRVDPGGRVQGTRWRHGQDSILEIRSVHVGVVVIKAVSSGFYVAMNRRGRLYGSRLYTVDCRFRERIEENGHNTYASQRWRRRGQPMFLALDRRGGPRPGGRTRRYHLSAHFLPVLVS
* marks the source's active call; other numbers are inactive results; nt = no result shown; [ ] = dose if it differs, or a comment. This is a sample that favours compounds with a hit; in the whole collection about 2.7% have one here.

SMILES | F508del corr | HIV Env fusion | E-selectin induc | S100A4 MyoIIA | FGF22 binding
CCCCCC[n+]1ccccc1/C=C/c1ccc(N(C)C)cc1 | 1.1 | 42.5 | -0.1 | 92.9* | -0.1
CN(C)C(=O)c1ccc(-c2ccccc2[C@@H]2[C@@H](CO)N(C(=O)C3CCCC3)[C@H]2C#N)cc1 | -1.2 | nt | 0.0 | 6.6 | nt
Cc1cc(C([O-])=C(C(=S)Nc2ccc(F)cc2)[n+]2ccccc2)c(C)n1-c1ccc(F)cc1 | 2.5 | nt | 0.2 | -8.7 | -0.1
CCOC(=O)c1c(NC(=O)CSc2ncccn2)sc2c1CC(C)(C)NC2(C)C | -1.1 | 6.6 | 0.0 | 2.7 | -0.1
O=C1OC(c2cccs2)=N/C1=C/c1ccc(-c2cccc(C(=O)O)c2)o1 | -5.3 | 0.0 | -1.5 | -12.7 | 9.4*
CCc1nnc(NC(=O)Nc2ccc(Cl)cc2)s1 | -4.2 | -3.5 | nt | -1.4 | 0.6
Cc1ccc(NC(=O)c2ccc(Cl)c(S(=O)(=O)N3CCCCCC3)c2)nc1 | -2.0 | 61.1* | -0.1 | 2.6 | -0.1
CC(=O)Nc1ccc(S(=O)(=O)Oc2cccc(/C=C3\SC(N)=NC3=O)c2)cc1 | -4.4 | 1.4 | nt | -12.3 | 43.3*
CN=c1scc(-c2ccccc2F)n1/N=C/c1ccc(O)c(O)c1O | -1.5 | -252.5 | 1.6 | 3.2 | 0.0
COc1ccc(C(Nc2cccc([N+](=O)[O-])c2)P(=O)(OC(C)C)OC(C)C)cc1 (configuration not stated) | 4.9 | 57.0* | -0.3 | 18.4 | 0.1
OC[C@@H]1[C@@H](c2ccccc2)C2(CN(Cc3nccs3)C2)N1Cc1ccccc1 | -2.4 | nt | 0.1 | 7.3 | 0.0
CO[C@H]1CN(C)C(=O)c2ccc(NC(C)=O)cc2OC[C@H](C)N(CC2CCCCC2)C[C@@H]1C | -2.0 | nt | -0.1 | 5.8 | 0.5
CCS(=O)(=O)Nc1cccc(C2=NN(S(C)(=O)=O)C(c3ccccc3)C2)c1 (configuration not stated) | -3.0 | 9.8 | nt | -45.3 | 43.2*
CNC(=O)/C(C#N)=C/c1ccc(-c2ccc(Cl)cc2)o1 | 1.9 | -12.4 | 3.3 | 19.2 | 1.5*
CO[C@H]1CN(C)C(=O)c2cc(NC(=O)C3CCOCC3)ccc2OC[C@H](C)N(C(=O)c2ccccc2)C[C@H]1C | -0.2 | nt | -0.2 | nt | nt
CCOc1ccc(-c2cccc(NS(=O)(=O)c3ccccc3[N+](=O)[O-])c2)nn1 | -0.9 | 94.1* | 1.3 | -3.2 | -0.2
Cn1c(=O)oc2cc(S(=O)(=O)NCc3ccc(C(=O)O)cc3)ccc21 | -3.1 | 1.8 | 0.3 | 2.0 | 41.8
Cc1csc(CNc2ncnc3ccc(-c4ccc5c(c4)OCO5)cc23)c1 | 1.7 | 60.7* | -0.1 | -1.4 | -0.1
COc1ccccc1NC(=O)Cc1ccc(-c2ccccc2)cc1 | 0.2 | -12.5 | -0.1 | -11.1 | -0.2
COc1ccc(S(=O)(=O)Nc2ccc3c(c2)CC(=O)N([C@H](C)CO)C[C@@H](C)[C@H](CN(C)C(=O)Nc2ccccc2)O3)cc1 | 1.6 | -1.5[16.7 µM] | -0.1 | 28.1 | -0.4
Cc1ccnc(NC2CCCCC2)c1 | -2.2 | -1.7 | nt | -4.4 | 43.6*
O=C(C1CCCCC1)N1[C@@H]2CN(S(=O)(=O)c3ccccc3)c3ccccc3[C@@H]2[C@@H]1CO | -2.2 | nt | 0.2 | 2.9 | -0.1
CN(C)C(=O)C[C@H]1CC[C@@H](NC(=O)C2CCOCC2)[C@@H](CO)O1 | 3.3 | -12.0[16.7 µM] | -0.1 | -0.5 | 0.2
COC(=O)Nc1ccc(=O)n(Cc2c(Cl)cccc2Cl)c1 | nt | 49.7* | 1.6 | nt | nt
CS(=O)(=O)c1ccc2nc(NC(=O)CCN3C(=O)c4ccccc4C3=O)sc2c1 | -1.5 | -2.5 | -0.3 | -2.1 | 43.0*
SMILES | F508del corr | HIV Env fusion | E-selectin induc | S100A4 MyoIIA | FGF22 binding
CC(C)(C)C(=O)N1N=C(c2ccc(NS(C)(=O)=O)cc2)CC1c1cccs1 (configuration not stated) | -0.3 | -5.9 | nt | 2.7 | 43.2*
COc1ccc(-c2nc(SCC(=O)Nc3cccc(S(N)(=O)=O)c3)n[nH]2)cc1 | 3.8 | -45.5 | -0.1 | -2.4 | 1.8*
Cc1ccc(NC(=O)CSc2n[nH]c(N)n2)cc1S(=O)(=O)N1CCOCC1 | -2.9 | -8.4 | -0.1 | -3.0 | 43.9*
O=C(CSc1nnc(-c2ccco2)o1)N1CCN(c2ccccc2)CC1 | -1.9 | 0.1 | 12.3 | 1.8 | 43.0*
O=C(NCC[C@@H]1CC[C@H](NC(=O)C2CC2)[C@H](CO)O1)c1cc(Cl)cc(Cl)c1 | 2.3 | 6.2[16.7 µM] | -0.3 | 8.6 | 0.0
COc1ccc([Si](C)(C)[C@@H]2[C@@H](CCO)O[C@]3(C(=O)N(Cc4ccc(N5CCOC5=O)cc4)c4ccccc43)[C@H]2C)cc1 | -7.3 | 57.2*[16.7 µM] | nt | 0.1 | 0.0
COc1ccccc1CNC(=O)C[C@@H]1C[C@@H]2c3cc(NC(=O)NC4CCCC4)ccc3O[C@@H]2[C@@H](CO)O1 | 0.4 | -2.4[16.7 µM] | -0.1 | 16.3 | -0.7
CCOC(=O)C1=C(C)N=C2c3ccccc3C(=O)C2C1c1ccc(Cl)cc1 (configuration not stated) | nt | 84.3* | nt | nt | nt
c1ccc2[nH]c(CCCc3nc4ccccc4[nH]3)nc2c1 | nt | -15.9 | nt | 9.5 | 0.1
O=C(C[C@@H]1C[C@H]2c3cc(NC(=O)NC4CCCC4)ccc3O[C@H]2[C@@H](CO)O1)NCc1ccc(Oc2ccccc2)cc1 | -2.0 | -7.6[16.7 µM] | 1.0 | -4.0 | 0.8
Cc1ccc(C(=O)Nc2cccc(C(F)(F)F)c2)cc1NC(=O)c1c[nH]c2cc(C(F)(F)F)ccc2c1=O | 2.2 | nt | 0.3 | 1.5 | 44.0*
COc1ccc(NC(=O)Nc2ccc3c(c2)C(=O)N([C@@H](C)CO)C[C@@H](C)[C@@H](CN(C)C(=O)Nc2ccc(C(F)(F)F)cc2)OCCCC[C@@H](C)O3)cc1 | -0.1 | 14.1[16.7 µM] | 0.1 | 5.6 | 0.5
O=C(COc1ccc(Br)cc1CO)Nc1ccc(S(=O)(=O)N2CCCC2)cc1 | -0.4 | 34.3 | 0.3 | -0.7 | 0.1
CCOc1ccc(C(=O)NNC(=O)CCNC(=O)c2ccc(Br)cc2)cc1OC | 21.2* | -14.2 | -0.2 | -0.8 | -0.1
CCOc1ccc(CC(=O)Nc2ccc(NC(=O)c3ccco3)cc2)cc1OCC | 0.7 | 9.9 | -0.1 | 1.0 | 43.9*
CC(C)(C)c1ccc(NC(=O)c2ccccc2)c([N+](=O)[O-])c1 | 4.2 | -206.1 | nt | -3.3 | 44.2*
C/C=C/c1cnc2c(c1)C(=O)N([C@H](C)CO)C[C@H](C)[C@H](CN(C)Cc1cncnc1)O2 | 0.4 | -11.1[16.7 µM] | -0.2 | -3.7 | 0.0
CCn1c(CNC(=O)c2ccco2)nnc1SCC(=O)c1ccc(OC)cc1 | -0.4 | 10.1 | 0.2 | 0.9 | 43.3*
COc1ccc(CCNC(=O)COC(=O)c2cccn2C)cc1 | 0.8 | 78.5* | -0.1 | 4.1 | nt
